Results as given in ChEMBL document CHEMBL4390691, “Discovery of 1,3-dihydro-2H-imidazo[4,5-c]quinolin-2-ones based novel, potent and PI3Kδ selective inhibitors” (Bioorg Med Chem Lett, 2019).
Active and inactive are the calls of the source. The rule behind the calls is not given here.

Columns and labels:
[1] = biological target: T1, Phosphatidylinositol 4,5-bisphosphate 3-kinase catalytic subunit delta isoform (Homo sapiens, UniProt O00329); assay: Inhibition of human PI3Kdelta using PIP2 as substrate after 1 hr
T1 sequence (O00329 whole entry): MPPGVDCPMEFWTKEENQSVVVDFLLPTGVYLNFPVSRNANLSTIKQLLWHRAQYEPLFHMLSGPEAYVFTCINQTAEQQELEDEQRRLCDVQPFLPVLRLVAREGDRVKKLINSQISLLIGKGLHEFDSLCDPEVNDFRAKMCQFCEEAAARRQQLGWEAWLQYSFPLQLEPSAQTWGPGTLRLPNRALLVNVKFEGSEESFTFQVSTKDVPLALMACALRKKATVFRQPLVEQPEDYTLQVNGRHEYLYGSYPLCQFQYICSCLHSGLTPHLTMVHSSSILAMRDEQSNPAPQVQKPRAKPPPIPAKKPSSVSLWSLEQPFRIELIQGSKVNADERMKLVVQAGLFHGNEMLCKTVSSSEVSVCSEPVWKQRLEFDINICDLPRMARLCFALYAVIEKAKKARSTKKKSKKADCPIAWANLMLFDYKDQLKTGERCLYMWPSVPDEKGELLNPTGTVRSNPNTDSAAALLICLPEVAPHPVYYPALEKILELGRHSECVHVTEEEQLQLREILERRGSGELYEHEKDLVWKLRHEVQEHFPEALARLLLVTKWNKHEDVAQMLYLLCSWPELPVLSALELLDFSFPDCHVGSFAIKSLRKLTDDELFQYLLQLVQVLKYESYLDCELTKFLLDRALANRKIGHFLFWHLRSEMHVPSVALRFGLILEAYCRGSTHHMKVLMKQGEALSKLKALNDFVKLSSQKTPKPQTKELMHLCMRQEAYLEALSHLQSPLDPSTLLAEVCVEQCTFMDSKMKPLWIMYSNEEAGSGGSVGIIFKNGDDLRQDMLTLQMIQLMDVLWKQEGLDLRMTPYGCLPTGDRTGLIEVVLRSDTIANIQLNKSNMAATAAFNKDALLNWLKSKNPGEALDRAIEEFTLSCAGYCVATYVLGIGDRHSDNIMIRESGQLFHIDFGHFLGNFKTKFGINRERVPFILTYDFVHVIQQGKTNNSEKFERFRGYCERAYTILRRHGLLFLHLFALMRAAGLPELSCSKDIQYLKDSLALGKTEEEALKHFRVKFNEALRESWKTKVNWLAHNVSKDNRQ

[2] = Half life in C57BL/6J mouse at 3 mg/kg, po measured up to 30 hrs by LC-MS/MS analysis; type: ADME, organism-based; conditions: in vivo
Procedure, shortened: (§1)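 Male C57BL/6J mice (n = 6) received single doses of 3 mg/kg po or 1 mg/kg iv. Plasma concentrations were measured by LC-MS. Values are mean ± SD. Oral bioavailability (%F) was calculated from the ratio to iv AUC.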

[3] = biological target: Phosphatidylinositol 4,5-bisphosphate 3-kinase catalytic subunit gamma isoform (Homo sapiens, UniProt P48736); assay: Inhibition of human PI3Kgamma using PIP2 as substrate after 1 hr
[4] = AUC (0 to infinity) in C57BL/6J mouse 1 mg/kg, iv measured up to 30 hrs by LC-MS/MS analysis; type: ADME, organism-based; parameters: dose 1 mg/kg, time infinity, route intravenous; conditions: in vivo
Procedure, shortened: (§2)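 Single-dose PK in male C57BL/6J mice (n = 6), dosed 1 mg/kg iv or 3 mg/kg orally. Plasma drug levels were measured by LC-MS, and PK parameters (Tmax, Cmax, t1/2, Cl, AUC, %F) were derived. Values are given as mean ± SD. Oral bioavailability was calculated against the iv AUC.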

[5] = biological target: Phosphatidylinositol 4,5-bisphosphate 3-kinase catalytic subunit alpha isoform (Homo sapiens, UniProt P42336); assay: Inhibition of human PI3Kalpha using PIP2 as substrate after 1 hr
[6] = biological target: Phosphatidylinositol 4,5-bisphosphate 3-kinase catalytic subunit beta isoform (Homo sapiens, UniProt P42338); assay: Inhibition of human PI3Kbeta using PIP2 as substrate after 1 hr
[7] = AUC (0 to infinity) in C57BL/6J mouse 3 mg/kg, po measured up to 30 hrs by LC-MS/MS analysis; type: ADME, organism-based; parameters: dose 3 mg/kg, route oral, time infinity; conditions: in vivo; procedure, shortened: as §2
[8] = Tmax in C57BL/6J mouse at 3 mg/kg, po measured up to 30 hrs by LC-MS/MS analysis; type: ADME, organism-based; conditions: in vivo; procedure, shortened: as §1
[9] = Oral bioavailability in C57BL/6J mouse at 3 mg/kg measured up to 30 hrs by LC-MS/MS analysis; type: ADME, organism-based; conditions: in vivo; procedure, shortened: as §1
[10] = biological target: Serine/threonine-protein kinase mTOR (Homo sapiens, UniProt P42345); assay: Inhibition of mTOR (unknown origin) assessed as reduction in p70S6K phosphorylation
[11] = Cmax in C57BL/6J mouse at 3 mg/kg, po measured up to 30 hrs by LC-MS/MS analysis; type: ADME, organism-based; parameters: dose 3 mg/kg, route oral; conditions: in vivo; procedure, shortened: as §1
[12] = Clearance in C57BL/6J mouse at 1 mg/kg, iv measured up to 30 hrs by LC-MS/MS analysis; type: ADME, organism-based; conditions: in vivo; procedure, shortened: as §1
Homo sapiens [13] = organism: Homo sapiens; assay: Selectivity ratio of IC50 for human PI3Kgamma to IC50 for human PI3Kdelta
Procedure, shortened: (§3)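 IC50s for the PI3K α, β, γ and δ isoforms came from a commercial PI3K inhibitory activity assay kit. Each IC50 is the mean of at least two experiments. The ratio is the α, β or γ IC50 divided by the δ IC50.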

Mus musculus [14] = assay: Antiarthritic activity in complete Freund's adjuvant-induced DBA1/J mouse arthritis model assessed as inhibition in clinical arthritis score at 30 mg/kg, po […] relative to control; type: functional, organism-based
Procedure, shortened: (§4)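 Male DBA1j mice had arthritis induced with a collagen mixture and were enrolled once clinical signs appeared. Animals were split into four groups of eight: vehicle, a positive control and two doses of test compound. Treatment ran four weeks. The read-out was percentage inhibition of clinical arthritis score versus the vehicle group.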

CYP2C9 = CYP2C9 (Homo sapiens, UniProt P11712); assay: Inhibition of CYP2C9 in human liver microsomes at 10 uM using testosterone/dextromethorphan as probe substrate measured after 10 mins relative to control; type: ADME
Homo sapiens [15] = organism: Homo sapiens; assay: Selectivity ratio of IC50 for human PI3Kalpha to IC50 for human PI3Kdelta; procedure, shortened: as §3
CYP1A2 = biological target: T2, CYP1A2 (Homo sapiens, UniProt P05177); assay: Inhibition of CYP1A2 in human liver microsomes at 10 uM using testosterone/dextromethorphan as probe substrate measured after 10 mins relative to control; type: ADME
T2 sequence (P05177 whole entry): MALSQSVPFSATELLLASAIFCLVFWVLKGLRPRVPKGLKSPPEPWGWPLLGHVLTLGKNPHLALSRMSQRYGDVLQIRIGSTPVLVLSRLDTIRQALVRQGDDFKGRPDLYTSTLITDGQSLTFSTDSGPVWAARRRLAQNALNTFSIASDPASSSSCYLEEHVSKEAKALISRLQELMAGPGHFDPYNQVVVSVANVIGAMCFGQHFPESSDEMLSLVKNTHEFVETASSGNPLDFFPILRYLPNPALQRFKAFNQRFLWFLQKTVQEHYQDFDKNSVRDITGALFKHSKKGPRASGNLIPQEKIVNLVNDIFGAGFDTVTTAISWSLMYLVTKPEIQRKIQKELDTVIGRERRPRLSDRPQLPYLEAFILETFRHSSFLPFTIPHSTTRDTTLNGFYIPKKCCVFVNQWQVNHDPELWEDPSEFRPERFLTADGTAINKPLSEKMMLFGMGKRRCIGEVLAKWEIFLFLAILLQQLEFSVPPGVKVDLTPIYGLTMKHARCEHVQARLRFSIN

CYP3A4 = CYP3A4 (Homo sapiens, UniProt P08684); assay: Inhibition of CYP3A4 in human liver microsomes at 10 uM using testosterone/dextromethorphan as probe substrate measured after 10 mins relative to control; type: ADME
[16] = Toxicity in human TMD8 cells xenografted SCID mouse assessed as decrease in body weight at 30 mg/kg/day, po QD for 16 days; type: organism-based; conditions: in vivo, 384 h
Procedure, shortened: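 Male SCID mice bearing TMD-8 xenografts received oral doses of 3, 10 or 30 mg/kg/day. Body weight was recorded during treatment.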

CYP2C8 = biological target: T3, CYP2C8 (Homo sapiens, UniProt P10632); assay: Inhibition of CYP2C8 in human liver microsomes at 10 uM using testosterone/dextromethorphan as probe substrate measured after 10 mins relative to control; type: ADME
T3 sequence (P10632 whole entry): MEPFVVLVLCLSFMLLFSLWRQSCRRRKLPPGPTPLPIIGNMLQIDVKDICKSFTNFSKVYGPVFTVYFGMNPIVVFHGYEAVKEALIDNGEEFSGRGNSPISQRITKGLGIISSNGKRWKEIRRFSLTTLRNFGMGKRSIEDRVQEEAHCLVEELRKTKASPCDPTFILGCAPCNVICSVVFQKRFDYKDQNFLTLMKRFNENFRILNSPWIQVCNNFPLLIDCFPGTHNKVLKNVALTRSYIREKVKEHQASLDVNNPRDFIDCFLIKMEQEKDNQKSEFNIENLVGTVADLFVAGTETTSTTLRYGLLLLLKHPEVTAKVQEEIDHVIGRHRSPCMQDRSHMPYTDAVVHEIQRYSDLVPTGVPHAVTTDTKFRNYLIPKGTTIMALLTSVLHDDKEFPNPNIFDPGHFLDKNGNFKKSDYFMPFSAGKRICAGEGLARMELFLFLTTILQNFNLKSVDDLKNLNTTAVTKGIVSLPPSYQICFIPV

TMD8 [17] = assay: Antitumor activity against human TMD8 cells xenografted in SCID mouse assessed as decrease in tumor volume at 30 mg/kg/day, po QD for 16 days and measured every alternate day; type: functional; conditions: 384 h
Procedure, shortened: (§5)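 Male SCID mice were inoculated with TMD-8 cells. Oral doses of 3, 10 and 30 mg/kg/day were given. The efficacy endpoint was inhibition of tumor volume relative to the vehicle (untreated) group.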

TMD8 [18] = assay: Antitumor activity against human TMD8 cells xenografted in SCID mouse assessed as decrease in tumor volume at 3 to 30 mg/kg/day, po QD for 16 days and measured every alternate day; type: functional, organism-based; procedure, shortened: as §5
CYP2D6 = CYP2D6 (Homo sapiens, UniProt P10635); assay: Inhibition of CYP2D6 in human liver microsomes at 10 uM using testosterone/dextromethorphan as probe substrate measured after 10 mins relative to control; type: ADME
[19] = biological target: Voltage-gated inwardly rectifying potassium channel KCNH2 (Homo sapiens, UniProt Q12809); assay: Inhibition of human ERG
[20] = Protein binding in DBA1/J mouse plasma; type: ADME, cell-free; conditions: read-out: PPB (converted)
TMD8 [21] = assay: Antiproliferative activity against human TMD8 cells; type: functional, cell-based
[22] = Toxicity in DBA1/J mouse assessed as reduction in body weight at 30 mg/kg, po administered for […] measured thrice per week; type: organism-based; conditions: in vivo
Procedure, shortened: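 The model was collagen-induced arthritis in male DBA1j mice, with eight per group and four weeks of treatment. Body weight was recorded three times weekly as a marker of treatment-related side effects.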

Homo sapiens [23] = organism: Homo sapiens; assay: Selectivity ratio of IC50 for human PI3Kbeta to IC50 for human PI3Kdelta; procedure, shortened: as §3
Mus musculus [24] = assay: Antiarthritic activity in complete Freund's adjuvant-induced DBA1/J mouse arthritis model assessed as inhibition in clinical arthritis score at 10 mg/kg, po administered […] relative to control; type: functional, organism-based; procedure, shortened: as §4
CYP2C19 = CYP2C19 (Homo sapiens, UniProt P33261); assay: Inhibition of CYP2C19 in human liver microsomes at 10 uM using testosterone/dextromethorphan as probe substrate measured after 10 mins relative to control; type: ADME

Chain of Phosphatidylinositol 4,5-bisphosphate 3-kinase catalytic subunit beta isoform (P42338 whole entry, canonical isoform): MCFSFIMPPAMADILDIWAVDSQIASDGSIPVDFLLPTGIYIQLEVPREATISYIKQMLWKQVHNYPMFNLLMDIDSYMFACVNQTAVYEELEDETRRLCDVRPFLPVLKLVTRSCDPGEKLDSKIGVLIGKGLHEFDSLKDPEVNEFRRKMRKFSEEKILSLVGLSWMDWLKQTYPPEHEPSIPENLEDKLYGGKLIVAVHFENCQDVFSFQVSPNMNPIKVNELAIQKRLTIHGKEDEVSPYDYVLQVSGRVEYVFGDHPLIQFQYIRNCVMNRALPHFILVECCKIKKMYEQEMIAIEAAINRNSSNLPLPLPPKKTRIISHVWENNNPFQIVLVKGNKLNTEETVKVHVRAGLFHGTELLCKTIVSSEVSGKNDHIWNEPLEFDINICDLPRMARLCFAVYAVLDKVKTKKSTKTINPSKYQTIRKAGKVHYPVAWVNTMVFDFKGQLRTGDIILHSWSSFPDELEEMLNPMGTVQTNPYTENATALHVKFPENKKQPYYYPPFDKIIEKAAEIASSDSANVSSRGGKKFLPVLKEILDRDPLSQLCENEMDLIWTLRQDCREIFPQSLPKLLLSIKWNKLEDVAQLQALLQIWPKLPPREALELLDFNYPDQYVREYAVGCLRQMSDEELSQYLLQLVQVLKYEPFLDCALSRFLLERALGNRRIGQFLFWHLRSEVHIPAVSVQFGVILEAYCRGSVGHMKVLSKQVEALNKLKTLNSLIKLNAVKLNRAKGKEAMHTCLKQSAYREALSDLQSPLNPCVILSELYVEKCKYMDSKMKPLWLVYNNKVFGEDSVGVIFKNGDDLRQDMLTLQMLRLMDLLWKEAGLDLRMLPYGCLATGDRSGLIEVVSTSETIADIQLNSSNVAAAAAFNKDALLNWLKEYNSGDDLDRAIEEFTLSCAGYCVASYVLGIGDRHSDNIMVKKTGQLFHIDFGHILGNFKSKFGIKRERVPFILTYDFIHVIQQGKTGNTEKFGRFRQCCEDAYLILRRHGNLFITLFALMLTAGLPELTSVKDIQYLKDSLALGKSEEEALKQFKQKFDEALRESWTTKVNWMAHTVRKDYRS
Chain of Phosphatidylinositol 4,5-bisphosphate 3-kinase catalytic subunit alpha isoform (P42336 whole entry, looked up, canonical isoform): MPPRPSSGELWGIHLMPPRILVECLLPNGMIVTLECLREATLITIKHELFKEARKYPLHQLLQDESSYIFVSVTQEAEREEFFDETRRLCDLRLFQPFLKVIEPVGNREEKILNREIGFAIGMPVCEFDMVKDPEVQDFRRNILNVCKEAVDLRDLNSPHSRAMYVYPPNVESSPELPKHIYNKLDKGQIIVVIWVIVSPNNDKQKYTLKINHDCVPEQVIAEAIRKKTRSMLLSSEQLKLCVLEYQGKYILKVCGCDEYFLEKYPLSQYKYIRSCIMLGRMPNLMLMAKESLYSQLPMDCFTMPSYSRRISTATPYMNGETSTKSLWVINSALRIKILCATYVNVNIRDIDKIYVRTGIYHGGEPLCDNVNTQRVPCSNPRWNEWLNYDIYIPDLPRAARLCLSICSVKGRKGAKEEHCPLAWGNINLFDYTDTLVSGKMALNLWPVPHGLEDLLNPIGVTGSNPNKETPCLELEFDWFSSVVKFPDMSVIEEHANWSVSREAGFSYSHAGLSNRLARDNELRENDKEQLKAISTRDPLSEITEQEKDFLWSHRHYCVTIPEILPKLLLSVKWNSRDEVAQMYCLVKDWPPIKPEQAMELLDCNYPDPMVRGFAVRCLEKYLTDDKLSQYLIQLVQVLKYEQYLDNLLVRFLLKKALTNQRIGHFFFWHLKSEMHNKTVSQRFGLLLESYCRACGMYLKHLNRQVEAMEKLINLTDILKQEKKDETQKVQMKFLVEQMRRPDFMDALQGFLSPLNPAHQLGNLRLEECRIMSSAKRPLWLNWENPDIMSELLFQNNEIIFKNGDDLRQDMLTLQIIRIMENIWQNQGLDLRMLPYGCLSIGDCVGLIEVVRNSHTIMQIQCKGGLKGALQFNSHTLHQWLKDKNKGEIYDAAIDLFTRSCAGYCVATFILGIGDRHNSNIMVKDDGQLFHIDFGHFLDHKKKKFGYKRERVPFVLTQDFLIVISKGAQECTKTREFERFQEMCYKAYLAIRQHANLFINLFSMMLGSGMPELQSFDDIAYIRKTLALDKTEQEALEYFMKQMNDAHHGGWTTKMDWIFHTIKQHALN
Chain of Phosphatidylinositol 4,5-bisphosphate 3-kinase catalytic subunit gamma isoform (P48736 whole entry, canonical isoform): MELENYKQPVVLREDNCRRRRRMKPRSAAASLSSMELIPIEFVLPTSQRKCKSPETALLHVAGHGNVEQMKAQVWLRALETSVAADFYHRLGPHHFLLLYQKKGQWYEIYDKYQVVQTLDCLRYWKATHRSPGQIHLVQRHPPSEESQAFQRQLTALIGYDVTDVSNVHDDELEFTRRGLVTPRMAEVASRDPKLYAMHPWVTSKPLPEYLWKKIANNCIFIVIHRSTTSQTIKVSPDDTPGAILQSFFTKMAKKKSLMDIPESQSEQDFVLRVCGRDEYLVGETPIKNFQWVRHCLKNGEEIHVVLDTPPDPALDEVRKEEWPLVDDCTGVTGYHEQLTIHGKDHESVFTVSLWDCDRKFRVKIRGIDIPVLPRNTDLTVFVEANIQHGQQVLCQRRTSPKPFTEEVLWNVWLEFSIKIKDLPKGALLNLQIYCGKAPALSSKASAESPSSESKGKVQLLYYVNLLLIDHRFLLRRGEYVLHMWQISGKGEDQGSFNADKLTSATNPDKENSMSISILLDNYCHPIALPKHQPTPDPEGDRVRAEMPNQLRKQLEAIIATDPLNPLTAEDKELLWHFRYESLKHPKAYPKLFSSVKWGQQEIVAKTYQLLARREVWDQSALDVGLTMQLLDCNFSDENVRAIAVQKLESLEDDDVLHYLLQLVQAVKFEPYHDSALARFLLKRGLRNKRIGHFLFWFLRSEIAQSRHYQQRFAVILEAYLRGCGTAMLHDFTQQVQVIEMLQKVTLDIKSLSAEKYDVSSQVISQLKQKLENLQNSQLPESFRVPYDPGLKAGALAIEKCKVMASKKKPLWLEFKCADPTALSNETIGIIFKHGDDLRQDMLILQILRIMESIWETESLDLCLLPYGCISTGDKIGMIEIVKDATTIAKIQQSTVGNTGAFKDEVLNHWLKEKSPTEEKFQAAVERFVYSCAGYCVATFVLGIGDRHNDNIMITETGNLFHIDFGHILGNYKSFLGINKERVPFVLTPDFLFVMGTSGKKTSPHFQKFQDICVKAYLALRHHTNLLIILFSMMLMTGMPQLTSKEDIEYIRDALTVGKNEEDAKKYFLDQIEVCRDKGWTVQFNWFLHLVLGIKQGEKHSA
Chain of Voltage-gated inwardly rectifying potassium channel KCNH2 (Q12809 whole entry): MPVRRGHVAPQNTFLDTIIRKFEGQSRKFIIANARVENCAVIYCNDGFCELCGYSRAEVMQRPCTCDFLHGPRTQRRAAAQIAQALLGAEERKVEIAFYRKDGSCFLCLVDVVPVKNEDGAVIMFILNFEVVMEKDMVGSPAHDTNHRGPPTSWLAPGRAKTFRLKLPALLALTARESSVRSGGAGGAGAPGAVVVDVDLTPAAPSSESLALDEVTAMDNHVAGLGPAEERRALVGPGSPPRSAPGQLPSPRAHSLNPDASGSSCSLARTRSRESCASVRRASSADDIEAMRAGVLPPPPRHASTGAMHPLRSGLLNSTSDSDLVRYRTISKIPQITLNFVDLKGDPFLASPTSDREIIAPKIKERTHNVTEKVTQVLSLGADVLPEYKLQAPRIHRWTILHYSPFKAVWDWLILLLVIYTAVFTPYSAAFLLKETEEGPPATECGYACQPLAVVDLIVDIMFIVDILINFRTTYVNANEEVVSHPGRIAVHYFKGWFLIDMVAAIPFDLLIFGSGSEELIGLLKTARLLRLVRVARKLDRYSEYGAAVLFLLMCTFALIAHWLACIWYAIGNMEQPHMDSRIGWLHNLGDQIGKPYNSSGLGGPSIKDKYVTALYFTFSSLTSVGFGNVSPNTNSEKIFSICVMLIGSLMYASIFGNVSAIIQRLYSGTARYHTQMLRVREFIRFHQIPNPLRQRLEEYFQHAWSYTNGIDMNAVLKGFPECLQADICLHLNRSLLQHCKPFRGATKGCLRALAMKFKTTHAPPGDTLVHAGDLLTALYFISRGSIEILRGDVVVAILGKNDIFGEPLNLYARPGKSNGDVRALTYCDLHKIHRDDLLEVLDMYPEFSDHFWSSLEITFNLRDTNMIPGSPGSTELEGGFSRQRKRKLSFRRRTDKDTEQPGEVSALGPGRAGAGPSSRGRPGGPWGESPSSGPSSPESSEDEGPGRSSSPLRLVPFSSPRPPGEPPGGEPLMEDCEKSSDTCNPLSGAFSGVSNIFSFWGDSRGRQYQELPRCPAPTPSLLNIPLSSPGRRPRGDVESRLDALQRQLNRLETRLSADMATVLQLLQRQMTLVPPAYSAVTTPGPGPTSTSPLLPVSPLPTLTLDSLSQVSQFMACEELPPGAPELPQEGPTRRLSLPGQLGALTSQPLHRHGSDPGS
Chain of CYP2D6 (P10635 whole entry): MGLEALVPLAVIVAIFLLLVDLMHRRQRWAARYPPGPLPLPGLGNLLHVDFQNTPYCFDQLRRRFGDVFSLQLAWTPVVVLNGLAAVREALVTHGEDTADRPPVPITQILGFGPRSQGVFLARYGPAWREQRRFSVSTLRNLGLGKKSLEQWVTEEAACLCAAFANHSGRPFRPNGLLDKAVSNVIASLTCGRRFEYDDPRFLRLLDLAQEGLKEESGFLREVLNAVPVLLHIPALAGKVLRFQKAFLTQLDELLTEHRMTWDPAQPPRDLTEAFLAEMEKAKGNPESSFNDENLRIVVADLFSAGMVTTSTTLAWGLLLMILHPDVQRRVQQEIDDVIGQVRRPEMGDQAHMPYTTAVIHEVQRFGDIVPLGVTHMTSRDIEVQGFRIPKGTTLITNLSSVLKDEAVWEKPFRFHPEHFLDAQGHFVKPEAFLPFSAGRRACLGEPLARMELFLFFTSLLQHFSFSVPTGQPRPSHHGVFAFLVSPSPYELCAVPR

SMILES	IC50 [1]	half-life [2]	IC50 [3]	AUC [4]	IC50 [5]	IC50 [6]	AUC [7]	Tmax [8]	bioavailability [9]	IC50 [10]	Cmax [11]	clearance [12]	other results
COc1ccc(Cn2c(=O)n(C)c3c4cc(-c5cnc(OC)c(C)c5)ccc4ncc32)cc1	0.0111 µM	–	–	–	–	–	–	–	–	–	–	–	–
COc1ccc(Cn2c(=O)n(C)c3c4cc(-c5cnc6ccccc6c5)ccc4ncc32)cc1	0.0095 µM	2.31 h	0.038 µM	743 ng·h/mL	0.421 µM	0.342 µM	329 ng·h/mL	0.38 h	14.8%	0.676 µM	128 ng/mL	22.9 mL/min/kg	–
COc1ccc(Cn2c(=O)n(C)c3c4cc(-c5cnc(OC)c(NS(C)(=O)=O)c5)ccc4ncc32)cc1	0.0019 µM	3.48 h	0.112 µM	1850 ng·h/mL	0.891 µM	0.589 µM	3830 ng·h/mL	0.25 h	68.9%	> 1 µM	1280 ng/mL	8.24 mL/min/kg	Ratio IC50 (Homo sapiens [13]): 59; inhibition (Mus musculus [14]): Active; inhibition at 10 min, 10 µM (CYP2C9): < 10%; Ratio IC50 (Homo sapiens [15]): 469; inhibition at 10 min, 10 µM (CYP1A2): < 10%; inhibition at 10 min, 10 µM (CYP3A4): < 10%; Activity [16]: Non-Toxic; inhibition at 10 min, 10 µM (CYP2C8): < 10%; inhibition in vivo at 30 mg/kg/day (TMD8 [17]): 100%; Activity (TMD8 [18]): Dose-dependent effect; inhibition at 10 min, 10 µM (CYP2D6): < 10%; IC50 [19]: > 30 µM; fraction unbound [20]: 0.11; IC50 (TMD8 [21]): 0.34 µM; Activity [22]: Non-Toxic; Ratio IC50 (Homo sapiens [23]): 310; inhibition (Mus musculus [24]): Active; inhibition at 10 min, 10 µM (CYP2C19): < 10%
Cc1ccc(Cn2c(=O)n(C)c3c4cc(-c5cnc6ccccc6c5)ccc4ncc32)cc1	0.0184 µM	–	–	–	–	–	–	–	–	–	–	–	–
